The text below walks through data of ChEMBL document CHEMBL4513216, “Probing the Open Global Health Chemical Diversity Library for Multistage-Active Starting Points for Next-Generation Antimalarials” (ACS Infect Dis, 2020).

A short description of this series: Toxicity liver stage against HepG2, at 10uM. It counts as cell-based. Also on record: test concentration 10 uM, cell line HepG2-A16-CD81EGFP. The settings on record: human, HepG2-A16-CD81EGFP cells; read-out: INHIBITION
In outline: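 Uninfected HepG2-A16-CD81EGFP cells, 3 × 10^3 per well, 1536-well, plated on prespotted compound at 10 μM final, parasite-free screening media added to match infected plates; puromycin 10 μM positive, DMSO 0.5% negative; run in parallel with 48 h PbLuc assay at 37 °C, 5% CO2; viability by CellTiter-Glo luminescence, normalized to controls.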
As to `CCOc1cc(NC(=O)N2CCOC3(CCC3)C2)ccc1C`, the cytotoxicity at 10 µM is -0.535%.

Take `CCn1cc(CN2CCC(CCC(=O)Nc3ccccc3Cl)CC2)cn1`: the cytotoxicity at 10 µM is -0.99%.

`Fc1ccc(CN2CCCn3cnc(COCC4CC4)c3C2)cc1`: the cytotoxicity at 10 µM came to 7.43%.

For `CC(C)(C)c1noc(CCC(=O)N2CCNC(=O)C2)n1`, the cytotoxicity at 10 µM was -4.96%.

On to `COc1ccc(N2CCN(C(=O)CCn3nnnc3C)CC2(C)C)cc1`, for which the cytotoxicity at 10 µM was determined as 10.4%.

Turning to `CN(C)CC1(O)CCCN(C(=O)c2ccccc2-n2cccn2)C1` (configuration not stated), the cytotoxicity at 10 µM is -20.6%.

In the case of `Cc1cc(C(=O)N2CC[C@@]3(O)CCN(C(=O)N4CCCC4)C[C@H]3C2)no1`, the cytotoxicity at 10 µM is -6.74%.

`CC(C)=CCN1CCN(C(=O)c2snnc2C)[C@H]2CS(=O)(=O)C[C@H]21`: the cytotoxicity at 10 µM is -0.987%.

Consider `CCc1[nH]ncc1C(=O)N1CCCC(n2cccn2)C1` (configuration not stated), for which the cytotoxicity at 10 µM turned out to be 4.62%.

On to `Cc1ccc(N2CCCC(NCc3cccs3)C2)nn1` (configuration not stated), for which the cytotoxicity at 10 µM was -33%.

With `CCC(CN1CCCC1)n1cncc1-c1cnn(-c2ccc(F)cc2)c1` (configuration not stated), the cytotoxicity at 10 µM amounted to 5.29%.

In the case of `CS(=O)(=O)N1CCC(CNC(=O)C2CCC2)CC1`, the cytotoxicity at 10 µM was -2.99%.

Consider `Cc1cncc(C(=O)N2CCN(c3cnn(C)c(=O)c3)CC2)c1`, for which the cytotoxicity at 10 µM was -20.4%.

Turning to `O=C(Cc1ccon1)N(CCC(F)(F)F)C1CCCC1`, the cytotoxicity at 10 µM is -9.36%.

For the compound `CC(C)CCC(=O)NC(C)c1nnc2n1CCCCC2` (configuration not stated), the cytotoxicity at 10 µM was -7.76%.

Take `NC(=O)N1CCCN(C2CCc3ccc(F)cc32)CC1` (configuration not stated): the cytotoxicity at 10 µM was determined as 3.93%.

Consider `CCCc1nc(CN2CCCC(Cn3cncn3)C2)no1` (configuration not stated), for which the cytotoxicity at 10 µM is -4.02%.

For `N#Cc1ccccc1OCCN1CCn2c(nnc2C2CC2)C1`, the cytotoxicity at 10 µM amounted to 2.94%.

As for `Cc1cc(C)c2[nH]c(=O)c(CN3CCCC(O)(CO)C3)cc2c1` (configuration not stated), the cytotoxicity at 10 µM was -2.25%.

Consider `Cn1ncc2c1C(COCC1CC1)CN(S(=O)(=O)C1CC1)C2` (configuration not stated), for which the cytotoxicity at 10 µM is -74.3%.

In the case of `CS(=O)(=O)N1C[C@@H](C(=O)Nc2cnccn2)C[C@H]2OCC[C@H]21`, the cytotoxicity at 10 µM came to 17.3%.

As to `CC(C)(C)c1oc(C(N)=O)cc1CN1CCOC(C(F)(F)F)C1` (configuration not stated), the cytotoxicity at 10 µM was -4.81%.

As for `O=C(NC1CC(=O)N(C2Cc3ccccc3C2)C1)c1ccsc1` (configuration not stated), the cytotoxicity at 10 µM is -1.98%.

For `CCNC(=O)N(C)C(c1cccnc1)C(C)C` (configuration not stated), the cytotoxicity at 10 µM is -10.2%.

Take `O=C(N[C@H]1CN(c2ccncc2)C[C@@H]1C1CC1)C1CCOCC1`: the cytotoxicity at 10 µM was -11.8%.

For `COc1ccc(C(=O)NS(=O)(=O)c2cc(Cl)sc2Cl)cc1OC(F)F`, the cytotoxicity at 10 µM is -4.73%.

For `CN1CC2(CCN(C(=O)Cn3ncc4ccccc4c3=O)CC2)OC1=O`, the cytotoxicity at 10 µM is -2.96%.

As to `CCCN1CCC(N2CCN(c3cc(C)nc(COC)n3)CC2)CC1`, the cytotoxicity at 10 µM is -0.332%.

As for `Cn1cc(C2CCCN2C(=O)CCCOc2ccccc2F)cn1` (configuration not stated), the cytotoxicity at 10 µM was 0.2%.

Regarding `Cc1ccc(CN(Cc2cc(=O)n3cccc(C)c3n2)C(C)C)o1`, the cytotoxicity at 10 µM stood at 7.65%.

As for `COc1ccc(C[C@H]2CNCC[C@@H]2OCC2CC2)cc1`, the cytotoxicity at 10 µM is -1.24%.

On to `OCCCN1CCCC1c1nc(Cc2ccc(F)cc2)no1` (configuration not stated), for which the cytotoxicity at 10 µM was -4.58%.

Turning to `CCc1ncc2c(n1)CN(Cc1nc(-c3ccco3)oc1C)CC2`, the cytotoxicity at 10 µM was determined as 6.15%.

Turning to `COCC1c2c(cnn2C)CCN1Cc1ccc(C)cc1` (configuration not stated), the cytotoxicity at 10 µM is 45%.

For the compound `COCc1cc(O)nc(C2CCCN(Cc3cccc(OC)c3)C2)n1` (configuration not stated), the cytotoxicity at 10 µM stood at 4.97%.

`Cc1cc(C)n(CC2CCCCN2C(=O)c2ccc3nncn3c2)n1` (configuration not stated): the cytotoxicity at 10 µM is 0.168%.

For the compound `CCN(CC)c1ccc(-c2ccc(C)c(S(N)(=O)=O)c2)nn1`, the cytotoxicity at 10 µM was -7.99%.

Consider `COCC(Nc1nc(N(C)C)nc2c1CCNCC2)c1ccccn1` (configuration not stated), for which the cytotoxicity at 10 µM came to 1.58%.

As to `O=C(NCCn1cccc1)c1c(O)cc(F)cc1F`, the cytotoxicity at 10 µM was -5.22%.

Regarding `Cc1nonc1CN(C)Cc1nc(-c2ccccc2Cl)oc1C`, the cytotoxicity at 10 µM was -3.04%.

For `CCN(C(=O)NCCc1ccc(C)cc1C)C(C)CS(C)(=O)=O` (configuration not stated), the cytotoxicity at 10 µM came to 11.3%.

Take `CCC(C)C(=O)NCc1ccc(-n2cncn2)nc1` (configuration not stated): the cytotoxicity at 10 µM amounted to 8.85%.

On to `CC(=O)Nc1nc(C(=O)NCCOc2cccc(F)c2)cs1`, for which the cytotoxicity at 10 µM amounted to 7.9%.

As for `CC(C)c1nccn1C1CCCN(C(=O)c2cc(C3CC3)on2)C1` (configuration not stated), the cytotoxicity at 10 µM is -7.37%.

On to `CN(CC(=O)N1CCCC1c1ccccn1)Cc1ccccc1` (configuration not stated), for which the cytotoxicity at 10 µM was -0.51%.

Consider `COCc1nc(C(=O)N2CCCC(n3ccnc3C)C2)cs1` (configuration not stated), for which the cytotoxicity at 10 µM was -33.6%.

For `CN(C)C1(CNC(=O)Cc2ccc(F)cc2)CCOCC1`, the cytotoxicity at 10 µM turned out to be 6.03%.

On to `CC(C)c1nc(C2CCCN(c3ncccn3)C2)no1` (configuration not stated), for which the cytotoxicity at 10 µM worked out at 12.4%.

Take `CC(O)CN1CCN(C(=O)c2cc3ccccc3n2C)CC1` (configuration not stated): the cytotoxicity at 10 µM stood at 2.99%.

Take `CC(C)CC(O)C1CCN(Cc2cnc(-c3cccs3)nc2)CC1` (configuration not stated): the cytotoxicity at 10 µM was -3.18%.

For the compound `CNC(=O)[C@@H]1CCO[C@@H]2CCN(CCc3ccccc3)C[C@H]21`, the cytotoxicity at 10 µM was found to be 2.55%.

Turning to `CN1CCC(CNC(=O)CCSc2ccc3c(c2)OCCO3)C1` (configuration not stated), the cytotoxicity at 10 µM is -3.13%.

Take `COc1ccc(C2CCCN2C(=O)NCCn2ccnc2)cc1OC` (configuration not stated): the cytotoxicity at 10 µM was -2.16%.

In the case of `COc1ccc(COCC(O)CNC(=O)c2cc(C)cc(C)c2)cc1` (configuration not stated), the cytotoxicity at 10 µM came out at 0.385%.

Take `COc1ccc(-n2c(CO)nc3ccccc32)cc1CO`: the cytotoxicity at 10 µM was 1.78%.

With `CCc1cc(NC(C)(C)C)nc(N2CCOCC2)n1`, the cytotoxicity at 10 µM worked out at 0.393%.

Take `CN(c1ncc(C(=O)Nc2ccccc2)c(N)n1)C1CCCCC1`: the cytotoxicity at 10 µM is -6.21%.

Consider `O=C(c1cccnc1)N1CCCC(c2ccnc3nccn23)C1` (configuration not stated), for which the cytotoxicity at 10 µM stood at 6.2%.

Turning to `O=C(Cc1ccc(O)c(F)c1)N1CCN(CC2CC2)[C@@H]2CS(=O)(=O)C[C@@H]21`, the cytotoxicity at 10 µM is -2.06%.

Regarding `O=C1CCc2cc(S(=O)(=O)NCc3cc4n(n3)CCCNC4)ccc2N1`, the cytotoxicity at 10 µM was -5.38%.

`CCC(CNS(C)(=O)=O)Oc1ccccc1C` (configuration not stated): the cytotoxicity at 10 µM came to 17.3%.

Consider `CN(C)CC1CN(Cc2coc(-c3ccccc3Cl)n2)CCO1` (configuration not stated), for which the cytotoxicity at 10 µM is -1.15%.

As for `CCn1cc(CN2CCCN(C3Cc4ccccc4C3)CC2)c(C)n1`, the cytotoxicity at 10 µM was -10.9%.

Regarding `Cc1cc(C(=O)Nc2cnn(CC(F)(F)F)c2)nc(N2CCOCC2)n1`, the cytotoxicity at 10 µM was -2.02%.

`O=C(NCCNc1ncccn1)C1CC(=O)N(Cc2ccccc2)C1` (configuration not stated): the cytotoxicity at 10 µM is -16.2%.

For the compound `O=C(CSCC1CC1)N1CCC2(CCCN(C3CCOCC3)C2=O)C1` (configuration not stated), the cytotoxicity at 10 µM is -127%.

Turning to `CCc1nc(CN(C)CC(=O)OC(C)(C)C)cs1`, the cytotoxicity at 10 µM came out at 3.91%.

`COCC(=O)N1CCC(c2nccn2CC2CC2)CC1`: the cytotoxicity at 10 µM was -14.6%.

With `CSc1ncc(Cl)c(C(=O)NC(Cc2ccccc2)C(=O)O)n1` (configuration not stated), the cytotoxicity at 10 µM is -17.3%.

For `Cc1c(C(=O)N2CCOCC2)n(C)c2ccc(Cl)cc12`, the cytotoxicity at 10 µM is -0.244%.

On to `O=C(Cc1csc(-c2ccco2)n1)N1CCCC1Cn1cccn1` (configuration not stated), for which the cytotoxicity at 10 µM is -11.2%.

In the case of `COc1ccc(COCC(O)CN(C)c2ccc(C)cc2C)cc1` (configuration not stated), the cytotoxicity at 10 µM is 1.6%.
